“And” between values parts separate entries of the source, which are not always exact repeats. Identical values can stand only once.
Columns and labels:
[1] = biological target: Serotonin (5-HT) receptor (Rattus norvegicus) (UniProt P35563+P35365+P32305+P31388+Q9JJ16+P28564+P30994+Q62758+P08909+P14842+P30940+P35364+P19327+P28565); experiment: Dose corresponding to half-maximal decrease of 5-HTP formation in the limbic and striatal parts of rat brain; type: functional, tissue-based
[2] = biological target: T1, Dopamine receptor (Rattus norvegicus) (UniProt P25115+P19020+P30729+P18901+P61169); experiment: In vivo accumulation of DOPA in limbic of rat brain at a dose of 53 umol/kg.; type: functional, organism-based
Procedure, shortened: (§1)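 Rats, reserpine-pretreated (5 mg/kg, i.e. 9 μmol/kg sc, 6 h before) or nonpretreated, given test hydrochloride sc in the neck (injection volume 5 mL/kg). Decarboxylase inhibitor NSD 1015 (100 mg/kg ip or 60 mg/kg sc) given 30 min later; decapitation after another 30 min. Brain dissected on ice into striatum, limbic system, hemispheres, brain stem. Homogenized in 0.1 M perchloric acid with α-methyl-DOPA internal standard; DOPA measured by ion-pair reversed-phase HPLC with electrochemical detection.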

[3] = biological target: T1, Dopamine receptor (Rattus norvegicus); experiment: In vivo accumulation of DOPA in hemisphere of rat brain at a dose of 53 umol/kg.; type: functional, organism-based; procedure, shortened: as §1
[4] = system: Rattus norvegicus; experiment: In vivo accumulation of DOPA in brain stem of rat brain at a dose of 0.32 umol/kg.; type: functional
Procedure, shortened: (§2)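 Hydrochlorides given sc in the neck (5 mL/kg) to rats, either untreated or reserpine-pretreated (5 mg/kg sc, 6 h before). Decarboxylase inhibitor NSD 1015 (100 mg/kg ip or 60 mg/kg sc) given 30 min later; rats decapitated after another 30 min. Striatum, limbic system, hemispheres and brain stem dissected on ice and homogenized in 0.1 M perchloric acid with α-methyl-DOPA internal standard. DOPA, DA, 5-HTP and 5-HT measured by ion-pair reversed-phase HPLC with electrochemical detection.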

[5] = system: Rattus norvegicus; experiment: In vivo accumulation of DOPA in brain stem of rat brain at a dose of 1 umol/kg.; type: functional; procedure, shortened: as §2
[6] = system: Rattus norvegicus; experiment: In vivo accumulation of DOPA in brain stem of rat brain at a dose of 3.2 umol/kg.; type: functional; procedure, shortened: as §2
[7] = system: Rattus norvegicus; experiment: In vivo accumulation of 5-HT in striatum of rat brain at a dose of 0.32 umol/kg.; type: functional; procedure, shortened: as §2
[8] = system: Rattus norvegicus; experiment: In vivo accumulation of 5-HT in striatum of rat brain at a dose of 1 umol/kg.; type: functional; procedure, shortened: as §2
[9] = system: Rattus norvegicus; experiment: In vivo accumulation of 5-HT in striatum of rat brain at a dose of 3.2 umol/kg.; type: functional; procedure, shortened: as §2
[10] = system: Rattus norvegicus; experiment: In vivo accumulation of 5-HTP in striatum of rat brain at a dose of 0.32 umol/kg.; type: functional; procedure, shortened: as §2
[11] = system: Rattus norvegicus; experiment: In vivo accumulation of 5-HTP in striatum of rat brain at a dose of 1 umol/kg.; type: functional; procedure, shortened: as §2
[12] = system: Rattus norvegicus; experiment: In vivo accumulation of 5-HTP in striatum of rat brain at a dose of 3.2 umol/kg.; type: functional; procedure, shortened: as §2
[13] = system: Rattus norvegicus; experiment: In vivo accumulation of DA in striatum of rat brain at a dose of 0.32 umol/kg.; type: functional; procedure, shortened: as §2
[14] = system: Rattus norvegicus; experiment: In vivo accumulation of DA in striatum of rat brain at a dose of 1 umol/kg.; type: functional; procedure, shortened: as §2
[15] = system: Rattus norvegicus; experiment: In vivo accumulation of DA in striatum of rat brain at a dose of 3.2 umol/kg.; type: functional; procedure, shortened: as §2
[16] = system: Rattus norvegicus; experiment: In vivo accumulation of DOPA in limbic of rat brain at a dose of 0.32 umol/kg.; type: functional; procedure, shortened: as §1
[17] = system: Rattus norvegicus; experiment: In vivo accumulation of DOPA in limbic of rat brain at a dose of 1 umol/kg.; type: functional; procedure, shortened: as §1
[18] = system: Rattus norvegicus; experiment: In vivo accumulation of DOPA in limbic of rat brain at a dose of 3.2 umol/kg.; type: functional; procedure, shortened: as §1
[19] = system: Rattus norvegicus; experiment: In vivo accumulation of 5-HTP in hemisphere of rat brain at a dose of 0.32 umol/kg.; type: functional; procedure, shortened: as §2
[20] = system: Rattus norvegicus; experiment: In vivo accumulation of 5-HTP in hemisphere of rat brain at a dose of 1 umol/kg.; type: functional; procedure, shortened: as §2
[21] = system: Rattus norvegicus; experiment: In vivo accumulation of 5-HTP in hemisphere of rat brain at a dose of 3.2 umol/kg.; type: functional; procedure, shortened: as §2
[22] = system: Rattus norvegicus; experiment: In vivo accumulation of DOPA in hemisphere of rat brain at a dose of 0.32 umol/kg.; type: functional; procedure, shortened: as §1
[23] = system: Rattus norvegicus; experiment: In vivo accumulation of DOPA in hemisphere of rat brain at a dose of 3.2 umol/kg.; type: functional; procedure, shortened: as §1
[24] = system: Rattus norvegicus; experiment: In vivo accumulation of 5-HTP in brain stem of rat brain at a dose of 0.32 umol/kg.; type: functional; procedure, shortened: as §2
[25] = system: Rattus norvegicus; experiment: In vivo accumulation of 5-HTP in brain stem of rat brain at a dose of 1 umol/kg.; type: functional; procedure, shortened: as §2
[26] = system: Rattus norvegicus; experiment: In vivo accumulation of 5-HTP in brain stem of rat brain at a dose of 3.2 umol/kg.; type: functional; procedure, shortened: as §2
[27] = system: Rattus norvegicus; experiment: In vivo accumulation of DOPA in striatum of rat brain at a dose of 0.32 umol/kg.; type: functional; procedure, shortened: as §1
[28] = system: Rattus norvegicus; experiment: In vivo accumulation of DOPA in striatum of rat brain at a dose of 1 umol/kg.; type: functional; procedure, shortened: as §1
[29] = system: Rattus norvegicus; experiment: In vivo accumulation of DOPA in striatum of rat brain at a dose of 3.2 umol/kg.; type: functional; procedure, shortened: as §1
[30] = system: Rattus norvegicus; experiment: In vivo accumulation of 5-HTP in limbic of rat brain at a dose of 1 umol/kg.; type: functional; procedure, shortened: as §2
[31] = system: Rattus norvegicus; experiment: In vivo accumulation of 5-HTP in limbic of rat brain at a dose of 3.2 umol/kg.; type: functional; procedure, shortened: as §2
[32] = system: Rattus norvegicus; experiment: In vivo accumulation of 5-HT in limbic of rat brain at a dose of 0.32 umol/kg.; type: functional; procedure, shortened: as §2
[33] = system: Rattus norvegicus; experiment: In vivo accumulation of 5-HT in limbic of rat brain at a dose of 1 umol/kg.; type: functional; procedure, shortened: as §2
[34] = system: Rattus norvegicus; experiment: In vivo accumulation of 5-HT in limbic of rat brain at a dose of 3.2 umol/kg.; type: functional; procedure, shortened: as §2
[35] = system: Rattus norvegicus; experiment: In vivo accumulation of 5-HTP in limbic of rat brain at a dose of 0.32 umol/kg.; type: functional; procedure, shortened: as §2
[36] = system: Rattus norvegicus; experiment: In vivo accumulation of DOPA in brain stem of rat brain at a dose of 0.1 umol/kg.; type: functional; procedure, shortened: as §2
[37] = system: Rattus norvegicus; experiment: In vivo accumulation of 5-HT in striatum of rat brain at a dose of 0.1 umol/kg.; type: functional; procedure, shortened: as §2
[38] = system: Rattus norvegicus; experiment: In vivo accumulation of 5-HTP in striatum of rat brain at a dose of 0.1 umol/kg.; type: functional; procedure, shortened: as §2
[39] = system: Rattus norvegicus; experiment: In vivo accumulation of DA in striatum of rat brain at a dose of 0.1 umol/kg.; type: functional; procedure, shortened: as §2
[40] = system: Rattus norvegicus; experiment: In vivo accumulation of 5-HTP in hemisphere of rat brain at a dose of 0.1 umol/kg.; type: functional; procedure, shortened: as §2
[41] = system: Rattus norvegicus; experiment: In vivo accumulation of DOPA in hemisphere of rat brain at a dose of 0.1 umol/kg.; type: functional; procedure, shortened: as §1
[42] = system: Rattus norvegicus; experiment: In vivo accumulation of 5-HTP in brain stem of rat brain at a dose of 0.1 umol/kg.; type: functional; procedure, shortened: as §2
[43] = system: Rattus norvegicus; experiment: In vivo accumulation of DOPA in striatum of rat brain at a dose of 0.1 umol/kg.; type: functional; procedure, shortened: as §1
[44] = system: Rattus norvegicus; experiment: In vivo accumulation of DOPA in limbic of rat brain at a dose of 0.1 umol/kg.; type: functional; procedure, shortened: as §1
[45] = system: Rattus norvegicus; experiment: In vivo accumulation of 5-HT in limbic of rat brain at a dose of 0.1 umol/kg.; type: functional, Limbic system; procedure, shortened: as §2
[46] = system: Rattus norvegicus; experiment: In vivo accumulation of 5-HTP in limbic of rat brain at a dose of 0.1 umol/kg.; type: functional; procedure, shortened: as §2

Structure (SMILES)	ED50 [1] [mg/kg]	Control [2]	Control [3] [%]	Control [4] [%]	Control [5] [%]	Control [7] [%]	Control [8] [%]	Control [10] [%]	Control [11] [%]	Control [13] [%]	Control [14] [%]	Control [16]	Control [17]	Control [19] [%]	Control [20] [%]	Control [22] [%]	Control [24] [%]	Control [25] [%]	Control [27] [%]	Control [28] [%]	also measured
CCCN1CCC[C@H]2Cc3cccc(O)c3C[C@H]21	> 0.05	76.9% and 83.2%	116																		
CCCN1CCC[C@H]2Cc3cccc(O)c3C[C@@H]21	> 0.05	91.4% and 87.5%	98.8																		
CCCN1CCC[C@@H]2c3c(O)cccc3CC[C@H]21				87	102.9	107.1	113.2	69.9	56.3	110.6	129.5	91.1% and 114.1%	85.5% and 95.2%	70.9	51.9	111	76.1	65.3	109.4	116.2	Control [6]: 125.1%; Control [9]: 128.8%; Control [12]: 34%; Control [15]: 120.2%; Control [18]: 111.4% and 118.2%; Control [21]: 50.6%; Control [23]: 119%; Control [26]: 59.9%; Control [29]: 99.6%; Control [30]: 58.5%; Control [31]: 50.3%; Control [32]: 108.1%; Control [33]: 119.3%; Control [34]: 144.1%; Control [35]: 85.1%
CCCN1CCC[C@H]2c3c(O)cccc3CC[C@@H]21				110.1	133.3	81.6	134.9	51.5	44.7	108.2	115.8	115.9% and 107.8%	107.3% and 111%	60.8	43	114	70.7	61.1	113.6	117.6	Control [36]: 93.2%; Control [37]: 98.1%; Control [38]: 55.3%; Control [39]: 123.1%; Control [40]: 74.7%; Control [41]: 97%; Control [42]: 90.8%; Control [43]: 109.3%; Control [30]: 52.3%; Control [44]: 95.9% and 124.5%; Control [45]: 126.7%; Control [32]: 138.1%; Control [33]: 170.1%; Control [46]: 85.1%; Control [35]: 69.7%

Reference: ChEMBL document CHEMBL1125228, “A 3-D model for 5-HT1A-receptor agonists based on stereoselective methyl-substituted and conformationally restricted analogues of 8-hydroxy-2-(dipropylamino)tetralin” (J Med Chem, 1991)
